# Compounds with a hit are over-represented: about 2.4% of the library has one in this group of screens.
# Scp-1 inhibitor = Scp-1 phosphatase inhibitors, primary screen, biochemical, colorimetric, uHTS | Carboxy-terminal domain RNA polymerase II polypeptide A small phosphatase 1 (Homo … | Recombinant Scp1, phosphopeptide, malachite green phosphate absorbance | inhibition, % at 20 µM | 0.88% of 340,000 active | AID 493091, 2011;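 active = inhibition above about 50% at 20 µM, limit read from the data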;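 also: plate controls were DMSO wells with enzyme for no effect and wells lacking enzyme for full effect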
#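 Times: enzyme reaction 45 min at room temperature, colour 5 min, stabilisation 30 min. Material: SCP-1 catalytic fragment, aa 76-261. Medium: Acidic Tris acetate buffer with magnesium and detergent. Signal: colorimetric free-phosphate detection, absorbance 630 nm. Read-out basis: % inhibition of SCP-1 phosphate liberation. Reagent: Phosphorylated 17-residue peptide substrate.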
# DNMT1 inh = human DNMT1 methyltransferase inhibitors, primary screen, biochemical, molecular beacon, fluorescence, HinP1I cleavage, uHTS. DNA (cytosine-5)-methyltransferase 1 (Homo sapiens), P26358. 0.83% of 360,000 active. AID 588458, 2011. inhibition (reported as % activation of signal), % at 10 µM; in the data active = inhibition above about 50%
# SUMO1-SIM PPI = modulators of SUMO1 protein-protein interactions, primary screen, biochemical, uHTS; SUMO1 binding to a labelled peptide, TR-FRET, 1 h; inhibition, % at 20 µM; 0.33% of 360,000 active; AID 602429, 2012; in the data active = inhibition above about 37%
# NadD inh = inhibitors of S. aureus NadD, primary screen, biochemical, colorimetric, uHTS | purified NadD enzyme, colorimetric absorbance read-out | 0.78% of 360,000 active | Nicotinate-nucleotide adenylyltransferase NadD (Staphylococcus aureus N315) | inhibition, % at 20 µM; in the data active = inhibition above about 26%
# LMPTP inh = LMPTP phosphatase inhibitors, primary screen, biochemical, fluorescence intensity, uHTS. Low molecular weight phosphotyrosine protein phosphatase (Homo sapiens), P24666. inhibition, % at 20 µM. recombinant LMPTP-A, OMFP fluorogenic substrate. 0.22% of 360,000 active;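 active = compounds that cut the enzyme signal by at least half of the control window in the single-dose screen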;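 also: plate controls were DMSO wells with enzyme plus substrate for no effect and substrate without enzyme for full effect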
#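 Assay system: LMPTP-A enzyme. Input: 0.625 nM LMPTP-A final. Probe or stimulus: 400 µM OMFP. Compound dosing: single 20 µM dose. Schedule: 50 min dark incubation at room temperature. Detection: fluorescence intensity of OMFP turnover product. Read-out: percent inhibition versus substrate-only and uninhibited controls. Benchmarks: no-enzyme low control, uninhibited high control.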
# STEP inh = STEP phosphatase inhibitors, primary screen, biochemical, fluorescence intensity, uHTS; inhibition, % at 20 µM; 0.25% of 360,000 active; AID 588621, 2011; recombinant STEP, OMFP fluorogenic substrate;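 active = inhibition at 20 µM, scaled per plate between control wells, above about 37%, limit read from the data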;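 also: 0% = DMSO with enzyme and substrate and 100% = substrate only without enzyme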
#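 medium = Bis-Tris buffer pH 6.0, 2.5 mM DTT, 0.005% Tween 20 | test system = STEP (striatal-enriched tyrosine phosphatase) enzyme, cell-free | measure = normalized % inhibition | compound dosing = 20 µM, 1% DMSO | also added = 25 µM OMFP | schedule = reaction 20 min, ambient temperature | measured by = fluorescence read at 480 nm ex / 540 nm em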
# DNMT1 interf DR = spectral interference with molecular beacon fluorescence, dose response, artefact control for DNMT1 inhibitor project, biochemical, fluorescent molecular beacon; 200 tested, under 10 active; shares compounds with DNMT1 inh; IC50, µM; spectral interference counter-screen; call rule not given here
# DNMT1 confirm = DNMT1 methyltransferase inhibitor retest, confirmation, biochemical, molecular beacon, fluorescence, single concentration. inhibition, % at 10 µM. 8% of 2,300 active. DNMT1 molecular beacon HinP1I cleavage. shares compounds with DNMT1 inh;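 active = average inhibition of at least 30% in the single-concentration confirmation test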
# Beacon interf = counter-screen for DNMT1 inhibitors: spectral interference; shares compounds with DNMT1 inh; DNMT1 molecular beacon spectral interference counterscreen, fluorescence 485/520; activation (fluorescence interference), % at 10 µM; 1% of 2,300 active; AID 602387;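 active = activation of at least 30% at 10 µM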;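 also: DNMT1 catalytic domain with a HinP1I cleavage step and a FAM/dabcyl DNA beacon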
# The depositor's hits bear a star; . = not tested or not shown.
SMILES,Scp-1 inhibitor,DNMT1 inh,SUMO1-SIM PPI,NadD inh,LMPTP inh,STEP inh,DNMT1 confirm,Beacon interf,others
Cc1ccc(C(=O)c2coc3c2C(=O)C(=O)c2ccccc2-3)cc1,-10,-6,-22,-2,1,18,.,.,
CNc1cnn(-c2ccccc2)c(=O)c1Cl,-5,1,-4,-8,-1,2,.,.,
O=C(NCCNC(=O)c1ccc(-c2ccc(Cl)c(Cl)c2)o1)c1cnccn1,-10,-2,-13,-8,0,3,.,.,
CC1=NN(Cc2c(C)nn(Cc3ccccc3)c2C)C(C)(C)C1,-14,1,1,0,-2,-1,.,.,
COc1cccc(-c2cc(C(F)(F)F)nc(-n3cncn3)n2)c1,-8,-4,-3,-3,-2,0,.,.,
CC1CCN(S(=O)(=O)c2ccc(-c3nnc(SCc4cccnc4)o3)cc2)CC1,0,55*,-1,11,1,-2,2,1,
O=C(CSc1nncc2ccccc12)Nc1cccc(C(=O)O)c1,-6,0,5,-2,-2,1,.,.,
O=C1c2oc3ccc(Cl)cc3c(=O)c2C(c2cccc(Br)c2)N1CCO (stereo unspecified),-3,61*,-13,3,0,0,1,3,
CCN(C(=O)Cn1c(=O)n(-c2cc(OC)c(OC)c(OC)c2)c(=O)c2ccccc21)c1cccc(C)c1,-8,130*,4,0,-1,-3,3,2,
CCc1noc(C)c1C(=O)OCC(=O)Nc1cccc(C)c1,-6,77*,2,-1,-1,-3,3,3,
O=C(Nc1ccccc1F)c1ccc(Br)o1,1,69*,4,1,0,-2,1,-2,
Cc1nc(NCc2cccnc2)c2c3c(sc2n1)CCCC3,-6,51*,4,-4,4,27,1,-5,
Cc1ccc(-c2[nH]ncc2/C=N/n2c(COc3ccccc3C)nc3ccccc3c2=O)cc1,-4,70*,2,11,0,3,0,-2,
Cc1c(N=Cc2cccs2)c(=O)n(-c2ccccc2)n1C,-4,-4,-10,6,-1,1,.,.,
CC(C)CCNC(=O)CN(CC1CCCO1)C(=O)CCC(=O)Nc1nccs1 (stereo unspecified),5,4,-3,3,0,-7,.,.,
COC(=O)c1ccc(CN2C(=O)NC(CC(C)C)C2=O)cc1 (stereo unspecified),0,-1,-1,-2,0,-1,.,.,
CCOC(=O)/C=c1\s/c(=C\c2ccc3cc(OC)ccc3c2)c(=O)n1CC(=O)NCC1CCCO1 (stereo unspecified),-8,58*,-1,-7,-1,-3,7,-1,
COc1ccc(/C=C2/C(=O)N(c3nc4ccccc4s3)N=C2CSc2ccc(Cl)cc2)cc1,8,65*,26,73*,22,4,54*,-4,DNMT1 interf DR=>99
Cc1cc(C)n(-c2nc(Nc3ccccc3)nc(-n3nc(C)cc3C)n2)n1,10,64*,3,17,1,2,1,0,
COc1ccc2[nH]c(O)c(N=NC(=O)c3ccc(NS(=O)(=O)c4cccs4)cc3)c2c1,24,23,10,27,5,3,.,.,
COc1ccc(CCN(Cc2cccs2)S(=O)(=O)c2ccc(C(=O)O)cc2)cc1OC,-8,-1,2,-6,-3,-2,.,.,
COCc1ccc(CN2CCCC(C(=O)Nc3ccc(-c4cscn4)cc3)C2)o1 (stereo unspecified),-7,2,0,-4,0,0,.,.,
O=C(Cc1sc(-c2ccccc2Cl)nc1-c1ccccc1)Nc1ccc(F)cc1,-8,14,0,-1,-2,-7,.,.,
Cc1ccc(/C=C/C(=O)O)cc1S(=O)(=O)Nc1ccc(C(=O)O)cc1,-1,67*,11,-3,-1,-1,2,24,
O=C(O)c1cncc(C#CCC2CCCCC2)c1,-4,1,1,-4,-2,-3,.,.,
SMILES,Scp-1 inhibitor,DNMT1 inh,SUMO1-SIM PPI,NadD inh,LMPTP inh,STEP inh,DNMT1 confirm,Beacon interf,others
CCOc1cc(/C=C2/NC(=S)NC2=O)ccc1OCc1ccc([N+](=O)[O-])cc1,0,52*,-6,25,21,8,3,9,
O=C(Nc1cc2c(oc1=O)CCCC2=O)c1ccc(Cl)cc1,68*,97*,-14,5,35,4,16,-2,
O=C(O)/C=C/c1ccc([N+](=O)[O-])o1,58*,75*,-1,0,11,31,5,2,
S=c1[nH]nc(-c2cccnc2)n1/N=C/C=C/c1ccccc1,9,2,-11,4,-2,2,.,.,
COCCCn1c2nc3ccccc3nc2c2c(=O)n(-c3ccccc3OC)cnc21,5,5,-23,1,0,-1,.,.,
Cc1cccc(-c2noc(CCCC(=O)NC3CCCCC3)n2)c1,-10,-1,0,-3,1,-2,.,.,
Cc1cccc(C)c1-n1nnnc1C(c1cc2ccccc2o1)N1CCN(C/C=C/c2ccccc2)CC1 (stereo unspecified),.,63*,1,5,6,6,6,8,
CCOC(=O)C1CCN(S(=O)(=O)CCNC(=O)c2ccc(F)cc2)CC1,-8,4,3,-6,-2,-1,.,.,
CC1CCCCN1CCNC(=O)C1CC(=O)N(c2ccc(F)c(Cl)c2)C1 (stereo unspecified),-3,1,-1,4,-3,3,.,.,
O=C(NNc1cc(N2CCCC2)nc(N2CCCC2)n1)c1ccc([N+](=O)[O-])cc1,-6,56*,37*,7,11,0,-4,-11,
COc1ccc(S(=O)(=O)N2CCN(C(=O)C3COc4ccccc4O3)CC2)cc1 (stereo unspecified),64*,95*,19,1,56*,35,54*,2,DNMT1 interf DR=>99
O=C(c1ccc(CSc2nc3ccncc3[nH]2)cc1)N1CCCCC1,-13,-5,6,-1,13,-1,.,.,

# Screens (PubChem BioAssay)
